# Hits are enriched below; roughly 1.7% of the tested compounds scored in any of these assays.
# Cneo AK release = causes C. neoformans cell lysis | 0.2% of 360,000 active | adenylate kinase release luminescence, 4 h; normalised: neutral wells 0, clomiphene wells 100 | AID 651654 | lysis activity, % at 15 µM;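 active means mean lysis activity across replicates of at least 80%, whatever share of replicates individually reach that level; inactive means mean lysis activity below 80%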
#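 Material – Cryptococcus neoformans yeast cells · Quantity – 5 × 10^6 yeast cells/mL · Buffer or medium – YPD medium · Compound – single dose · Timing – 4 h static compound exposure, 37 °C, read 1 h post-reagent · Signal – adenylate kinase release luminescence · Read-out basis – lysis from increased AK signal · Benchmarks – Clomiphene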
# Ecoli rRNA inh = inhibitors of bacterial rRNA selective over humanized ribosomes | E. coli WT GFP vs humanized-ribosome RFP mutants, fluorescence, 24 h; hits give low values; DMSO median 0, no signal -100 | GFP signal change (wild-type ribosome), % (no concentration beside the values) | 1.6% of 350,000 active;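 active means significant combined selectivity score with lowered wild-type GFP, culture density cut under 30%, mutant RFP and density less affected; inactive means any of these conditions unmet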
# CaV13 ICDI inh = Primary screen for inhibitors of IQ motif and Ca2+-dependent inactivation inhibitor domain binding in CACNA1D, Förster resonance energy transfer in living cells, …; HEK cells, CFP/YFP FRET ICDI-IQ, plate reader, 10 min; percent FRET-ratio fall versus neutral wells; inhibition, % at 12.3 µM; 0.098% of 340,000 active;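 active means mean replicate inhibition of at least 30% and at least 1% of replicates passing that level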
# CFTR F508del cor = correctors of CFTR F508del function in bronchial epithelial cells. CFBE cells, YFP halide quenching; stimulated with forskolin plus potentiator P3; % fluorescence drop versus neutral controls. activity (quench increase), % at 7.58 µM. 0.36% of 350,000 active;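 active means mean added fluorescence quench of at least 8% versus neutral control, with both replicates also reaching 8%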;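 further: cells transiently co-express mutant CFTR-F508del with the halide-sensitive YFP; corrector assay measuring rescue of mutant channel to the surface after 24 h compound exposure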
# A number is an active result; 0 = inactive; - = no result given.
SMILES,Cneo AK release,Ecoli rRNA inh,CaV13 ICDI inh,CFTR F508del cor
Oc1ccc2ccccc2c1/C=C/c1ccc2c(Br)cc(Br)c(O)c2n1,-,0,0,13
COc1ccc(C(=O)Cn2nnc(-c3ccccc3F)n2)cc1,0,-31,0,0
Cc1[nH]nc(C(=O)NN=Cc2ccccc2Cl)c1N=NN(C)C,-,-21.0,0,0
C[C@H]1CCCCO[C@H](CN(C)C(=O)Nc2ccc(F)cc2)[C@@H](C)CN([C@@H](C)CO)C(=O)c2cc(NS(=O)(=O)c3ccc(Cl)cc3)ccc2O1,85,0,-,0
CO[C@@H]1CN(C)C(=O)c2cc(NC(=O)Nc3c(C)noc3C)ccc2OC[C@H](C)N(C)C[C@H]1C,0,0,-,0
O=C(/C=C/c1ccc([N+](=O)[O-])cc1)NCCc1ccccc1,-,0,0,0
CC(C)(C)C(=O)c1c(N)[nH]c(C(=O)c2ccccc2)c1-c1ccc(Cl)cc1Cl,-,-30.0,0,0
c1ccc(Cc2cnc(N3CCN(Cc4cccc(-c5ccsc5)n4)CC3)nc2)cc1,-,-35.9,0,0
Cn1cnnc1SCC(=O)Nc1ccc(S(=O)(=O)N2CCCC2)cc1,0,0,0,0
Cc1nc2ccccc2n1Cc1ccc(Br)cc1,0,-47,0,0
COc1cccc(S(=O)(=O)N2CCC3(CC2)CN(C(=O)Nc2cccc(F)c2)[C@H](CO)c2[nH]c4cc(OC)ccc4c23)c1,-,0,-,0
Oc1c(CN2CCCCC2)ccc2cccnc12,0,-13,0,0
COc1ccc(C(=O)NCc2oc(-c3ccccc3)cc2C(=O)O)cc1,0,-23.8,-,-
CCCCCOc1ccc(C(=O)NCCC(=O)NCCCC(=O)OCC)cc1,-,-25,0,0
COc1cc(-c2cc(=O)c3ccc(O)cc3o2)cc(OC)c1OC,0,-,-,0
CCOc1cccc2sc(NC(=O)CC)nc12,0,-19,0,0
CCCCn1nc(C(=O)NCC2COc3ccccc3O2)c2ccccc2c1=O (stereo not drawn),0,-36,0,0
COC(=O)CSC1=C(C#N)C(c2ccc(C)o2)CC(=O)N1 (stereo not drawn),0,0,0,9.7
CC(=O)NC(c1ccc(Cl)cc1Cl)c1ccc2cccnc2c1O (stereo not drawn),0,0,0,10.0
C[C@@H]1CN([C@@H](C)CO)C(=O)c2cc(-c3ccccc3F)cnc2O[C@H]1CN(C)C(=O)C1CCC1,0,0,-,0
CC1Cc2ccccc2N1C(=O)COC(=O)c1cccc(Br)c1 (stereo not drawn),0,-32,0,0
COc1ccc(NC(=O)N(C)C[C@H]2OCCCC[C@@H](C)Oc3ccc(NS(=O)(=O)c4ccccc4)cc3C(=O)N([C@H](C)CO)C[C@@H]2C)cc1,0,0,-,0
N#CC(C#N)=C1C=C2C=C(N3CCOCC3)CCC2CC1 (stereo not drawn),-,0,0,69.9
CCOC(=O)c1c(C)c(C(=O)Nc2ccc(N(C)C)cc2)c(C)n1CC,0,-16.0,0,0
Cc1cc(C)c2nc(NNC(=O)c3cc(=O)c4ccccc4o3)sc2c1,0,-26.6,0,0
SMILES,Cneo AK release,Ecoli rRNA inh,CaV13 ICDI inh,CFTR F508del cor
CCOC(=O)Cn1c(=O)oc2cc(S(=O)(=O)N(C)c3cccc(C)c3)ccc21,-,-22,0,0
O=C(C[C@H]1CC[C@H]2[C@@H](COC[C@@H](O)CN2C(=O)c2ccc(F)cc2)O1)N1CCCCC1,0,0,-,0
C[C@H](CO)N1C[C@H](C)[C@@H](CN(C)C(=O)Nc2ccc(F)cc2)Oc2ncc(C#C[C@@H](C)O)cc2C1=O,0,0,-,0
COC(=O)CSC1=C(C#N)C(c2ccc(F)cc2)CC(=O)N1 (stereo not drawn),0,0,0,0
Cc1[nH]c(SCC(=O)Nc2cc(S(C)(=O)=O)ccc2Cl)nc1Cc1ccccc1,0,-21.7,0,0
CCN(CC)S(=O)(=O)c1cc(NS(=O)(=O)c2cccc(Cl)c2Cl)ccc1C,0,-38,0,-
CC(NC(=O)COC(=O)C1CCN(c2ccc(C(F)(F)F)cn2)CC1)c1ccc(Br)cc1 (stereo not drawn),0,-24,0,0
CC(Sc1nnnn1C)C(=O)Nc1ccccc1 (stereo not drawn),-,0,0,0
COc1ccc(/C=N/NC(=O)c2cc3c(OC)ccc(OC)c3[nH]2)cc1O,-,0,0,0
O=C(Nc1cccc(F)c1)N1CC(=O)N2[C@@H](CO)[C@@H](c3ccc(C#CC4CC4)cc3)[C@@H]2C1,-,0,-,0
CC(=O)c1ccc(-c2c(C)cc3oc(=O)cc(-c4ccccc4)c3c2C)cc1,0,-21.8,0,0
N#CC1=C(N)Oc2cc(N)ccc2C1c1ccccc1Cl (stereo not drawn),0,0,0,0
